Tested on: MS2 coat protein
Assay: apparent Kd, MS2 coat protein; higher = weaker binding; RNA-MaP array; FMN 200 µM where present
Procedure, shortened: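 Apparent Kd: the median of filtered binding-curve fits from single clusters. Designs were transcribed on Illumina sequencing-chip clusters by stalled E. coli RNA polymerase and titrated with SNAP-549-labelled MS2 coat protein from 0.7 or 1.5 nM, doubling to 3 µM, in 100 mM Tris-HCl pH 7.5, 80 mM KCl, 4 mM MgCl2, BSA, DTT, yeast tRNA and Tween-20. Each series ran without and then with constant ligand, and green signal was normalised to red-channel RNA signal and control-cluster median Fmax.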

[1] = designed as: OFF switch for flavin mononucleotide, no ligand
[2] = ligand present: flavin mononucleotide, designed as: OFF switch for flavin mononucleotide
[3] = designed as: ON switch for flavin mononucleotide, no ligand
[4] = ligand present: flavin mononucleotide, designed as: ON switch for flavin mononucleotide

## CGCUAAUUAAUUAUAUUAAUUAUACAGGAUAUGUAACAUGAGGAUCACCCAUGUAUUCAAUGUAAACAGAAGGGUAUAUUAGCG
[1]
  apparent Kd: 10.7 nM
[2]
  apparent Kd: 16.2 nM

## CGCUAUGACAUAGGAUAUUGAUACAUGAGGAUCACCCAUGUCAACCAUGAAGCUCGAUUUGUUGACAAGAAGGAUGUGGUAGCG
[3]
  apparent Kd: 165 nM
[4]
  apparent Kd: 44.7 nM

## CGCUCACAUGAGGAUCACCCAUGUCCUAGGAGGUCAGGAUAUAGCUCGGAUGCGUUGAGGCUAGAAGGGACAGCUG
[3]
  apparent Kd: 259 nM
[4]
  apparent Kd: 84.7 nM

## CGCUGUCAUGCAGGAUAUGCAUUGGAUUACAAUGCAGAAGGGCGAUUACAUGAGGAUCACCCAUGUGUAGACGGUGAAGAAGAG
[3]
  apparent Kd: 137 nM
[4]
  apparent Kd: 13.1 nM

## CGGAAACAAGGAUAUACAUGAGGAUCACCCAUGUCGCUAACUGCGCUCUUGUGAUCCGGUAGAAGGUGUGAAUA
[1]
  apparent Kd: 29.8 nM
[2]
  apparent Kd: 41 nM

## CGGAUCGCAUGAGGAUAUGGUCAGGUUUCCUGACCAGAAGGCAUGUCAUAAGACAUGAGGAUCACCCAUGUAGUUAAGAUCCGA
[3]
  apparent Kd: 577 nM
[4]
  apparent Kd: 40.2 nM

## CGGCAUCAUGUAGGAUAUGCGUGGCGAAGCUAUGCAGAAGGACAUGAGGAUCACCCAUGUCUUACCUAGCGUACUAGGUUGCCG
[1]
  apparent Kd: 6.37 nM
[2]
  apparent Kd: 16.1 nM

## CGGCGGAAAGGAUAUGCAGUUAUAUCAAAAUGUGGGCCACGACAUGAGGAUCACCCAUGUAGAAGGUUCAGCCG
[1]
  apparent Kd: 16 nM
[2]
  apparent Kd: 13.4 nM

## CGGCGGAAAGGAUAUGCAUUAAUAUCAAUAUGUGGGCCACGACAUGAGGAUCACCCAUGUAGAAGGUUCAGCCG
[1]
  apparent Kd: 21.8 nM
[2]
  apparent Kd: 16.8 nM

## CGGUAGGGAGGAUAUCCAAUAUAUGACAUGAGGAUCACCCAUGUUUCCACUCGUACCUCCGGAGAAGGCCCAUCCC
[1]
  apparent Kd: 19.7 nM
[2]
  apparent Kd: 20.4 nM

## CGGUCAUGAGGAUAUCGAGGUUAGUACAUGAGGAUCACCCAUGUUAUCCAGGUGUCGGUUCGAGAAGGCAUGUCCG
[1]
  apparent Kd: 461 nM
[2]
  apparent Kd: 753 nM

## CGGUCCCAUGUGAGGAUAUCGGAGCGAAAAUACUGCGAGAAGGUACAUGAGGAUCACCCAUGUCUCCUAUUGCC
[1]
  apparent Kd: 16.5 nM
[2]
  apparent Kd: 32.5 nM

## CGGUGACGUGUAGGAUAUGGCGAUGGGUUUUGGCCAGAAGGACAUGAGGAUCACCCAUGUGGUAGAGGGCUGGCGGCUGCCCGU
[1]
  apparent Kd: 13.6 nM
[2]
  apparent Kd: 57.5 nM

## CGGUGGUCAGGAUAUACGAACAUGUCGCCAGAUGUCAUGGUACAUGAGGAUCACCCAUGUAGAAGGGAGUAGGU
[1]
  apparent Kd: 181 nM
[2]
  apparent Kd: 171 nM

## CGUAUAUGGGAGAAGGCAUGUCCCAAAGGGCUAUGAGGAUAUCCUAAGUGUACGCUUUGCGACAUGAGGAUCACCCAUGUAGCA
[3]
  apparent Kd: 10.5 nM
[4]
  apparent Kd: 6.36 nM

## CGUAUGAUGUCAGGAUAUGACGCUGAGAGCACGUCAGAAGGGACAUGAGGAUCACCCAUGUUGGGCUAAUGAAGCUAUGGCACU
[1]
  apparent Kd: 14.6 nM
[2]
  apparent Kd: 43.5 nM

## CGUAUGUCAGGAUAUGCGUAAGCCGGUCAGGGCGAGCGGCAGCAGAAGGGACAUGAGGAUCACCCAUGUUCGGG
[1]
  apparent Kd: 64.6 nM
[2]
  apparent Kd: 47.8 nM

## CGUAUGUCAGGAUAUGCGUAUGCCACCCAGGACGGGCGGCAGCAGAAGGGACAUGAGGAUCACCCAUGUUCGGG
[1]
  apparent Kd: 75 nM
[2]
  apparent Kd: 68.4 nM

## CGUCCGUGGGUAGUGAUCGUACAUGAGGAUCACCCAUGUGAGAAGGAUAUGCAUGCACGUGGACAGCAGAAGGUCUCACAACAA
[1]
  apparent Kd: 238 nM
[2]
  apparent Kd: 101 nM

## CGUCUCAUAGGAUAUGCACGGAGGCAGGUCCUUGGCAACACACAUGAGGAUCACCCAUGUAGAAGGAUGCUACG
[1]
  apparent Kd: 19.4 nM
[2]
  apparent Kd: 30.5 nM

## CGUGACUACAUAGGAUAUUGAUACAUGAGGAUCACCCAUGUCACCCAUUUAUAUAUUAGUGUUGACAAGAAGGAUGUGGUCACG
[3]
  apparent Kd: 16.2 nM
[4]
  apparent Kd: 7.25 nM

## CGUGCGUAUGUGAGGAUAUGCUGGUCCUUGGAUCGGCAGAAGGCACAUGAGGAUCACCCAUGUGGUGUCGUCCA
[1]
  apparent Kd: 85.8 nM
[2]
  apparent Kd: 64.5 nM

## CGUGUUGACGAAGGAUAUGGAUACAUGAGGAUCACCCAUGUAUAUUUUGUGAUCAUAUUUAUGAUCCAGAAGGUCGUUGACACG
[1]
  apparent Kd: 56.9 nM
[2]
  apparent Kd: 131 nM

## CGUUGAUGAGGAUAUCGAUGUUAGUACAUGAGGAUCACCCAUGUUAUCCAAGUGUCGGAUCGAGAAGGUAUUGGAC
[1]
  apparent Kd: 320 nM
[2]
  apparent Kd: 306 nM

## CGUUGUGAAGAGGAUAUCCAACAAAGUUGUCAAGGAGAAGGCUUCACAUGAGGAUCACCCAUGUUAUGCCUUAU
[1]
  apparent Kd: 18.2 nM
[2]
  apparent Kd: 80.2 nM

## CGUUUAUAUCGAGGAUAUAAGUCUAGGACAUGAGGAUCACCCAUGUAUGUCUUAGAAGGCGAUAUAAACAGCCUGUUACAGGCA
[3]
  apparent Kd: 35.3 nM
[4]
  apparent Kd: 6.96 nM

## CUAAAUCAUGUAGGAUAUGCAUGGCGAAGCUACGCAGAAGGACAUGAGGAUCACCCAUGUCUCUCCGUCUGCGAACAGACGGAG
[1]
  apparent Kd: 19.6 nM
[2]
  apparent Kd: 104 nM

## CUAAUGAGUGCGAGCUGACACAUGAGGAUCACCCAUGUAACACAGGAUAUCUGUCAAGGCGUGAAAGAGAAGGGUGGUCGGAAA
[3]
  apparent Kd: 142 nM
[4]
  apparent Kd: 263 nM

Reference: the EternaBench riboswitch data
